WT yeast gro inh: growth inhibition of WT strain, primary screen, mitochondrial fusion inhibitor project, WT and mutant strains, chemical genetic. mitochondrial fusion phenotypic screen. inhibition, % at 10 µM. actives 2.1% (n = 190,000). AID 1362, 2008; in the data active = inhibition above about 58%; tested in S. cerevisiae
MT stabilizer: microtubule stabilizers in HeLa cells, primary screen, imaging, high-content imaging | HeLa tubulin immunostaining HCS, 24 h; share of cells brighter than vehicle mean+2SD | % tubulin-high responders, % at 10 µM | actives 0.83% (n = 200,000) | AID 2205, 2009;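 active = plate Z-score above 3 for both tubulin-high and condensed-nucleus cell shares, with cell loss under 80%, at 10 µM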;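 also: anti alpha tubulin signal scored within the nucleus-defined area of each cell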
b-catenin transl: modulators of beta-catenin nuclear translocation, primary screen, imaging, HeLa cells, immunofluorescence, high-content | nuclear translocation activity, % at 5 µM | actives 0.3% (n = 190,000) | AID 1665, 2009;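 active = nuclear translocation activity above 50% at 5 µM, with a well cell count of 50 or more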;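 also: per-cell ratio of nuclear to cytoplasmic median beta-catenin stain intensity; plate controls were DMSO negative control for no effect and GSK-3 inhibitor IX positive control for full effect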
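Technique: fluorescence imaging of beta-catenin antibody stain plus DAPI / Material: human HeLa cell line / Incubation: compound treatment 24 h, 37°C, 5% CO2 / Read-out basis: % activation of per-cell nuclear versus cytoplasmic median beta-catenin signal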
Pf gametocyte: late stage P. falciparum gametocyte viability inhibitors, primary screen, ATP luminescence, HTS; P. falciparum stage V gametocytes, 24 h; inhibition, % at 10.9 µM; actives 0.065% (n = 150,000);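 active = inhibition above the mean plus 3 SD of compounds within the control limits, set per campaign, cut at about 38% in these data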;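 also: 0% = DMSO wells and 100% = medium only without gametocytes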
Cl transport mod: KCC2 cotransporter modulators, thallium flux, primary screen, cell-based, HEK293 KCC2, FluoZin-2 fluorescence, MLSMR. Solute carrier family 12 member 5 (Homo sapiens), Q9H2X9. KCC2 cells, thallium flux FluoZin-2 fluorescence. B-score of Tl+ flux slope (higher = more flux/activation; lower = inhibition) at 10 µM. actives 2.2% (n = 190,000). AID 1456, 2008;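 active = thallium flux slope and its plate-corrected score both differing from the plate sample mean at a set confidence after two filtering rounds, in either direction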;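 also: slope of fluorescence scaled to starting intensity during 10 to 20 s after thallium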
Target sequence (Q9H2X9 whole entry, looked up): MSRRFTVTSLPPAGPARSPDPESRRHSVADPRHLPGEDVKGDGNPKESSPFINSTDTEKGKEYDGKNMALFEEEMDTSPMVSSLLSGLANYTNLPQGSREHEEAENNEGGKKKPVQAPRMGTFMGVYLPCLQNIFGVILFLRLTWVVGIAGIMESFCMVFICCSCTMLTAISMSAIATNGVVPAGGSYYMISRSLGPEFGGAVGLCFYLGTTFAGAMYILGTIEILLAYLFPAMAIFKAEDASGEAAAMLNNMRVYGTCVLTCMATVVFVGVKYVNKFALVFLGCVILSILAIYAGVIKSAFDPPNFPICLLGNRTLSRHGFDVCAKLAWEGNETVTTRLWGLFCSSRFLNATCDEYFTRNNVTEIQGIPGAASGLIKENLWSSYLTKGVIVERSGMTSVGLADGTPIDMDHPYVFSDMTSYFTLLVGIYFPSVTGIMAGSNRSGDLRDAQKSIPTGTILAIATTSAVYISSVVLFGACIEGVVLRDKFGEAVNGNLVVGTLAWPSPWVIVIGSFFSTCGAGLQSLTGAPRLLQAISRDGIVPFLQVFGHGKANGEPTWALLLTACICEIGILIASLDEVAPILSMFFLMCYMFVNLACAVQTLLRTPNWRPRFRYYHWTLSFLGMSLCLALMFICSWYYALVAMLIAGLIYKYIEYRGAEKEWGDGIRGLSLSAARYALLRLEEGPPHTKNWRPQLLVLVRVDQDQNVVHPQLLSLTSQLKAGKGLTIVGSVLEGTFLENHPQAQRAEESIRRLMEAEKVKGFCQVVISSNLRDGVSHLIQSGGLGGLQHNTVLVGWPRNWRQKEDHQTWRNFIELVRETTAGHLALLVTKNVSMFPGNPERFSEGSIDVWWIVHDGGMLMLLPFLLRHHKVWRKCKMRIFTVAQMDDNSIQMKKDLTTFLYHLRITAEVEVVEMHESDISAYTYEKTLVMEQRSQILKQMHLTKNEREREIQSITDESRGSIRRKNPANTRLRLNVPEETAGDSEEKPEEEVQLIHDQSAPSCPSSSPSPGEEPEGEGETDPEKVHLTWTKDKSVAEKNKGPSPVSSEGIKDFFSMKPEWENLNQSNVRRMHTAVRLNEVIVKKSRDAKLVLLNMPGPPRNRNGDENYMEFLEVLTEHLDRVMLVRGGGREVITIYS
* = called active by the depositor; i = inactive; ? = inconclusive; / = no result shown. In the library only some 4% were active in any assay of this set; here they are far more common.

SMILES	WT yeast gro inh	MT stabilizer	b-catenin transl	Pf gametocyte	Cl transport mod
CSc1nnc(SCC2=NNC(=O)SC2)s1	-1.9	6.0	1.6	28.7	0.0181
COc1ccc(/C=C/C2=Nc3ccccc3NC(C)(C)C2)cc1OC	/	/	1.9	-19.5	-0.604
O=C(Nc1cccc(C(F)(F)F)c1)n1cc(-c2ccccn2)c(N2CCOCC2)n1	77.1*	5.3	0.4	-7.0	0.606
Clc1ccc2[nH]c3c(c2c1)CCc1cn[nH]c1-3	25.3	15.6*	13.4	/	-0.716
COc1ccccc1C(=O)Nc1ccc(N2CCCCC2)cc1	2.7	2.3	/	/	-1.56
CC(C(=O)O)N1C(=O)/C(=C/C=C/c2ccco2)SC1=S (stereo unspecified)	-4.6	1.8	-1.3	/	0.00125
OCCCNc1nc(-c2ccccc2)nc2c1oc1ccccc12	/	/	-0.2	7.2	-0.678
COc1cc2c(cc1NS(=O)(=O)N1CCCCC1)oc1ccccc12	80.1*	2.2	1.8	/	-1.09
CC(=O)N1CCN(CC(=O)Nc2cccc(S(=O)(=O)N3CCCCCC3)c2)CC1	-17.9	1.1	-0.5	8.3	/
Cc1onc(-c2ccccc2)c1C(=O)NC(=S)Nc1sc2c(c1C#N)CCCC2	1.9	4.7	2.3	10.1	23.2*
CCOc1ccc(-n2cc(-c3ccccc3)c3c(N4CCOCC4)ncnc32)cc1	59.4*	3.7	0.9	/	0.717
O=C(Nc1ccc2c(c1)nc1n2CCN(Cc2ccccc2)C1)c1cccs1	63.2*	1.4	-0.1	-8.8	/
COc1ccccc1CCN1CCCC(CN(C)C(=O)CCC(=O)N(C)C)C1 (stereo unspecified)	/	/	/	9.3	/
S=C(NCc1ccco1)Nc1ccc(Oc2ccccc2)cc1	67.1*	4.5	4.5	8.0	-2.03
COc1ccc(CCNC(=S)Nc2ccc(C)cc2C)cc1	69.0*	1.7	-4.5	-43.2	0.0476
O=C(COC(=O)c1cc(Cl)ccc1[N+](=O)[O-])NCc1ccc(Cl)cc1Cl	61.3*	2.5	-1.2	13.2	-2.82
CC(=O)O/N=C(\N)c1ccc(-c2csnn2)cc1	/	/	-2.5	-0.4	0.522
CCSc1nnc(NC(=O)C2CC(=O)N(Cc3ccc(C)cc3)C2)s1 (stereo unspecified)	5.9	2.0	0.6	-1.8	0.485
COc1ccccc1OCCn1c(C)c(C=O)c2ccccc21	/	/	/	2.9	/
O=c1c2ccc(Cl)cc2[nH]c(=S)n1CCC1=CCCCC1	7.9	3.4	-0.9	-50.5	36.6*
COC(=O)c1c(NC(C)=O)sc2c1CCCC2	0.0	1.6	-4.7	/	0.928
CN1CCN(C2=Cc3ccc(Cl)cc3Sc3ccc(F)cc32)CC1	50.9	3.6	?	/	0.148
COc1ccc(NC(=O)CSc2nnc(-c3ccncc3)n2C)cc1	-3.7	2.2	/	-22.5	0.498
CCOc1ccccc1CN(Cc1ccco1)S(=O)(=O)c1ccc(-n2cnnn2)c(OC)c1	40.5	40.9*	-0.7	/	-1.36
Cc1cccc(OCC(=O)NC(=S)N2CCCc3ccccc32)c1	-5.3	1.5	0.9	/	23.3*
SMILES	WT yeast gro inh	MT stabilizer	b-catenin transl	Pf gametocyte	Cl transport mod
CCOC(=O)C1(CCOc2ccccc2)CCN(Cc2ccc3nonc3c2)CC1	62.4*	2.1	1.5	11.2	-1.04
Cc1ccc(C(=O)NN2C(=O)C3C4c5ccccc5C(c5ccccc54)C3C2=O)cc1 (stereo unspecified)	5.0	3.4	-1.0	-5.0	-0.857
CN(C)S(=O)(=O)c1ccc(Cl)c(NC(=O)COC(=O)C2CSC3(C)CCC(=O)N23)c1 (stereo unspecified)	0.9	1.8	-0.1	/	-0.205
Clc1ccc(/C=N/NC(=Nc2ccccc2)c2ccccn2)c(Cl)c1	74.1*	1.1	0.2	/	/
O=C1NC2(CCCCC2)Cc2ccccc21	14.9	5.3	-4.3	/	/
COc1cc(C(=O)NC(=S)N(CCc2ccccc2)CCc2ccccc2)cc(OC)c1OC	48.2	3.4	0.7	/	73.1*
COc1cccc2c1C(=O)c1c(O)c3c(c(O)c1C2=O)C[C@@](O)(C(=O)CO)C[C@@H]3O[C@H]1C[C@H](N)[C@H](O)[C@H](C)O1	58.8*	80.9	?	/	i
O=C(NNc1nc(-c2ccccc2)cs1)c1ccc(F)cc1	-11.7	3.5	-0.5	/	-3.32
Cc1nnc(SCc2ccc(F)cc2)n1NC/C=C/c1ccccc1	6.0	0.7	-0.5	/	-4.67*
O=C(c1cn(-c2ccccc2)nc1-c1ccccc1)N1CCN(c2ccccn2)CC1	17.1	36.0*	-4.0	/	0.275
O=C(CNC(=O)C12CC3CC(CC(C3)C1)C2)N/N=C\c1ccccn1	-18.1	1.9	-1.7	6.4	-0.367
C#CCNc1cc(-c2ccccc2)nc2ncnn12	-12.2	3.2	-0.2	-10.9	-0.176
O=C(O)c1cccnc1SCC(=O)N1CCCc2ccccc21	/	/	-0.8	-7.2	0.0698
CN(C)/C=N/C1=C(C#N)C(c2cccs2)c2ccc3ccccc3c2O1 (stereo unspecified)	19.1	16.5*	-5.5	/	1.2
CCC(=O)Oc1ccc(C2NC(=O)c3ccccc3O2)cc1OC (stereo unspecified)	/	/	/	29.8	/
COc1ccc(C(=O)Nc2sc3c(c2C#N)CCN(C(C)=O)C3)cc1	-12.3	14.3*	60.0*	2.6	-0.607
O=C(Nc1ccccc1)C1=C[C@@H](C2CC2)C[C@@H](OCc2ccc(CO)cc2)O1	-9.6	3.7	2.6	-25.4	0.0338
COc1cc(C(=O)Nc2nc(C)c(Cc3ccc4c(c3)OCO4)s2)cc(OC)c1OC	50.6	15.3*	16.1	-0.5	-1.33
COc1ccc(-c2csc(NC(=O)COC(=O)c3ccco3)n2)cc1	-6.8	3.1	-0.3	-48.0	2.01
O=C(Nc1ccc(Cl)c([N+](=O)[O-])c1)C(Sc1ccccc1)c1ccccc1 (stereo unspecified)	79.9*	2.4	25.4	-4.0	-0.0299
COc1ccc2cc3c(N)nn(C(=O)C4CCC(C(C)(C)C)CC4)c3nc2c1 (stereo unspecified)	91.6*	1.8	1.6	/	0.13
O=C(Nc1nnc(-c2ccccc2)o1)c1cc(Cl)sc1Cl	60.2	2.4	0.9	11.5	59.5*
O=C(N/N=C/c1ccc2c(c1)OCCO2)c1ccncc1	/	/	-0.5	-7.2	0.964
CCOC(=O)C1=C(c2ccccc2)N=C2SCC(=O)N2C1c1ccc2c(c1)OCO2 (stereo unspecified)	60.0*	2.9	-2.2	/	-1.1
Nc1nc(-c2ccccc2)cc(N2CCCCC2)n1	-36.3	13.9*	56.0*	1.5	1.1
COC(=O)c1sc(-c2ccc(Cl)cc2)cc1NC(=O)COCC(=O)O	/	/	-1.6	-7.7	0.297
COc1cc(C(=O)N/N=C(\C)Cc2ccccc2)cc(OC)c1OC	4.9	2.9	-0.7	-21.7	0.127
